ChEMBL document CHEMBL1134286, “Novel erythromycin derivatives with aryl groups tethered to the C-6 position are potent protein synthesis inhibitors and active against multidrug-resistant respiratory pathogens” (J Med Chem, 2001)
Values after ≈ are worked out from the molar mass of the structure shown.

Experiments:
Format in all cases: functional
Staphylococcus aureus [1] = experiment: Minimum inhibitory concentration against Staphylococcus aureus A 5177 MLSB-i
Method in brief: (§1)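 MICs were determined by agar dilution following National Committee for Clinical Laboratory Standards recommendations. Values are in µg/mL.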

Staphylococcus aureus [2] = experiment: Minimum inhibitory concentration against Staphylococcus aureus A 5278 MLSB-c; method in brief: as §1
[3] = Minimum inhibitory concentration against Streptococcus pyogenes PIU2548 efflux; method in brief: as §1
Streptococcus pneumoniae [4] = experiment: Minimum inhibitory concentration against Streptococcus pneumoniae 5649 efflux; method in brief: as §1
[5] = Minimum inhibitory concentration against Streptococcus pneumoniae 5737 MLSB; method in brief: as §1
Streptococcus pneumoniae [6] = experiment: Minimum inhibitory concentration against Streptococcus pneumoniae ATCC 6303 Ery-S; method in brief: as §1
[7] = Minimum inhibitory concentration against Streptococcus pyogenes 930MLSB; method in brief: as §1
Staphylococcus aureus [8] = experiment: Minimum inhibitory concentration against Staphylococcus aureus ATCC 6538PEry-S; settings: ATCC 6538P; method in brief: as §1
[9] = Minimum inhibitory concentration against Streptococcus pyogenes EES 61 Ery-S; method in brief: as §1
[10] = Minimum inhibitory concentration against Haemophilus influenzae DILL Amp-R; method in brief: as §1

Structure (SMILES)	MIC (Staphylococcus aureus [1]) [µg/mL]	MIC (Staphylococcus aureus [2]) [µg/mL]	MIC [3] [µg/mL]	MIC (Streptococcus pneumoniae [4]) [µg/mL]	MIC [5] [µg/mL]	MIC (Streptococcus pneumoniae [6]) [µg/mL]	MIC [7] [µg/mL]	MIC (Staphylococcus aureus [8]) [µg/mL]	MIC [9] [µg/mL]	MIC [10] [µg/mL]
CC[C@H]1OC(=O)[C@H](C)[C@@H](O[C@H]2C[C@@](C)(OC)[C@@H](O)[C@H](C)O2)[C@H](C)[C@@H](O[C@@H]2O[C@H](C)C[C@H](N(C)C)[C@H]2O)[C@](C)(OC/C=C/c2ccccc2)C[C@@H](C)C(=O)[C@H](C)[C@@H](O)[C@]1(C)O	6.2 (≈ 7.29 µM)	> 100	16 (≈ 18.8 µM)	4 (≈ 4.71 µM)	32 (≈ 37.6 µM)	0.06 (≈ 0.0706 µM)	32 (≈ 37.6 µM)	0.39 (≈ 0.459 µM)	0.03 (≈ 0.0353 µM)	4 (≈ 4.71 µM)
CC[C@H]1OC(=O)[C@H](C)C(=O)[C@H](C)[C@@H](O[C@@H]2O[C@H](C)C[C@H](N(C)C)[C@H]2O)[C@](C)(OC/C=C/c2ccc(OC)cc2)C[C@@H](C)C(=O)[C@H](C)[C@@H](O)[C@]1(C)O	1.56 (≈ 2.17 µM)	> 100	2 (≈ 2.78 µM)	2 (≈ 2.78 µM)	128 (≈ 178 µM)	1 (≈ 1.39 µM)	64 (≈ 88.9 µM)	1.56 (≈ 2.17 µM)	0.25 (≈ 0.347 µM)	128 (≈ 178 µM)
CC[C@H]1OC(=O)[C@H](C)C(=O)[C@H](C)[C@@H](O[C@@H]2O[C@H](C)C[C@H](N(C)C)[C@H]2O)[C@](C)(OCCNCCc2ccccc2)C[C@@H](C)C(=O)[C@H](C)[C@@H](O)[C@]1(C)O	6.2 (≈ 8.6 µM)	> 100	8 (≈ 11.1 µM)	4 (≈ 5.55 µM)	> 128	2 (≈ 2.77 µM)	> 128	6.2 (≈ 8.6 µM)	2 (≈ 2.77 µM)	64 (≈ 88.8 µM)
CC[C@H]1OC(=O)[C@H](C)C(=O)[C@H](C)[C@@H](O[C@@H]2O[C@H](C)C[C@H](N(C)C)[C@H]2O)[C@](C)(OC/C=C/c2cncc3ccccc23)C[C@@H](C)C(=O)[C@H](C)[C@H]2NC(=O)O[C@@]21C	0.1 (≈ 0.131 µM)	> 100	0.125 (≈ 0.163 µM)	0.25 (≈ 0.326 µM)	64 (≈ 83.6 µM)	0.004 (≈ 0.00522 µM)	8 (≈ 10.4 µM)	0.1 (≈ 0.131 µM)	0.004 (≈ 0.00522 µM)	2 (≈ 2.61 µM)
CC[C@H]1OC(=O)[C@H](C)C(=O)[C@H](C)[C@@H](O[C@@H]2O[C@H](C)C[C@H](N(C)C)[C@H]2O)[C@](C)(OC/C=C/c2ccc3[nH]cnc3c2)C[C@@H](C)C(=O)[C@H](C)[C@H]2NC(=O)O[C@@]21C	0.1 (≈ 0.132 µM)	> 100	2 (≈ 2.65 µM)	4 (≈ 5.3 µM)	8 (≈ 10.6 µM)	0.03 (≈ 0.0397 µM)	4 (≈ 5.3 µM)	0.1 (≈ 0.132 µM)	0.03 (≈ 0.0397 µM)	4 (≈ 5.3 µM)
CC[C@H]1OC(=O)[C@H](C)C(=O)[C@H](C)[C@@H](O[C@@H]2O[C@H](C)C[C@H](N(C)C)[C@H]2O)[C@](C)(OCCNCCCc2ccccc2)C[C@@H](C)C(=O)[C@H](C)[C@H]2NC(=O)O[C@@]21C	0.2 (≈ 0.263 µM)	> 100	2 (≈ 2.63 µM)	0.5 (≈ 0.658 µM)	16 (≈ 21.1 µM)	0.03 (≈ 0.0395 µM)	64 (≈ 84.2 µM)	0.2 (≈ 0.263 µM)	0.03 (≈ 0.0395 µM)	4 (≈ 5.26 µM)
CC[C@H]1OC(=O)[C@H](C)C(=O)[C@H](C)[C@@H](O[C@@H]2O[C@H](C)C[C@H](N(C)C)[C@H]2O)[C@](C)(OC/C=C/c2ccc(Cl)cc2)C[C@@H](C)C(=O)[C@H](C)[C@@H](O)[C@]1(C)O	1.56 (≈ 2.15 µM)	> 100	2 (≈ 2.76 µM)	2 (≈ 2.76 µM)	32 (≈ 44.2 µM)	1 (≈ 1.38 µM)	32 (≈ 44.2 µM)	1.56 (≈ 2.15 µM)	0.5 (≈ 0.69 µM)	64 (≈ 88.4 µM)
C=CCO[C@]1(C)C[C@@H](C)C(=O)[C@H](C)[C@H]2NC(=O)O[C@]2(C)[C@@H](CC)OC(=O)[C@H](C)[C@@H](O[C@H]2C[C@@](C)(OC)[C@@H](O)[C@H](C)O2)[C@H](C)[C@H]1O[C@@H]1O[C@H](C)C[C@H](N(C)C)[C@H]1O	0.78 (≈ 0.976 µM)	> 100	8 (≈ 10 µM)	2 (≈ 2.5 µM)	> 128	0.03 (≈ 0.0375 µM)	> 128	0.2 (≈ 0.25 µM)	0.03 (≈ 0.0375 µM)	2 (≈ 2.5 µM)
CC[C@H]1OC(=O)[C@H](C)C(=O)[C@H](C)[C@@H](O[C@@H]2O[C@H](C)C[C@H](N(C)C)[C@H]2O)[C@](C)(OC/C=C/c2cnc3ccccc3c2)C[C@@H](C)C(=O)[C@H](C)[C@H]2N(CCN(C)C)C(=O)O[C@]12C	0.2 (≈ 0.239 µM)	> 100	2 (≈ 2.39 µM)	2 (≈ 2.39 µM)	4 (≈ 4.78 µM)	0.125 (≈ 0.149 µM)	32 (≈ 38.2 µM)	0.39 (≈ 0.466 µM)	0.03 (≈ 0.0358 µM)	8 (≈ 9.56 µM)
CC[C@H]1OC(=O)[C@H](C)C(=O)[C@H](C)[C@@H](O[C@@H]2O[C@H](C)C[C@H](N(C)C)[C@H]2O)[C@](C)(OCCNCc2ccccc2)C[C@@H](C)C(=O)[C@H](C)[C@H]2NC(=O)O[C@@]21C	0.39 (≈ 0.533 µM)	> 100	2 (≈ 2.73 µM)	2 (≈ 2.73 µM)	> 128	0.03 (≈ 0.041 µM)	> 128	0.2 (≈ 0.273 µM)	0.03 (≈ 0.041 µM)	2 (≈ 2.73 µM)
C=CCO[C@]1(C)C[C@@H](C)C(=O)[C@H](C)[C@@H](O)[C@](C)(O)[C@@H](CC)OC(=O)[C@H](C)C(=O)[C@H](C)[C@H]1O[C@@H]1O[C@H](C)C[C@H](N(C)C)[C@H]1O	50 (≈ 81.5 µM)	> 100	32 (≈ 52.1 µM)	8 (≈ 13 µM)	> 128	4 (≈ 6.52 µM)	> 128	12.5 (≈ 20.4 µM)		> 128
CC[C@H]1OC(=O)[C@H](C)C(=O)[C@H](C)[C@@H](O[C@@H]2O[C@H](C)C[C@H](N(C)C)[C@H]2O)[C@](C)(OCCN)C[C@@H](C)C(=O)[C@H](C)[C@@H](O)[C@]1(C)O	25 (≈ 40.5 µM)	> 100	12.5 (≈ 20.3 µM)				> 100	25 (≈ 40.5 µM)	6.2 (≈ 10.1 µM)	
CC[C@H]1OC(=O)[C@H](C)C(=O)[C@H](C)[C@@H](O[C@@H]2O[C@H](C)C[C@H](N(C)C)[C@H]2O)[C@](C)(OC/C=C/c2cnc3ccccc3c2)C[C@@H](C)C(=O)[C@H](C)[C@H]2N(OC)C(=O)O[C@]12C	0.1 (≈ 0.126 µM)	> 100	0.5 (≈ 0.628 µM)	0.5 (≈ 0.628 µM)	64 (≈ 80.4 µM)	0.06 (≈ 0.0754 µM)	64 (≈ 80.4 µM)	0.1 (≈ 0.126 µM)	0.03 (≈ 0.0377 µM)	8 (≈ 10.1 µM)
CC[C@H]1OC(=O)[C@H](C)[C@@H](O[C@H]2C[C@@](C)(OC)[C@@H](O)[C@H](C)O2)[C@H](C)[C@@H](O[C@@H]2O[C@H](C)C[C@H](N(C)C)[C@H]2O)[C@](C)(OC/C=C/c2cnc3ccccc3c2)C[C@@H](C)C(=O)[C@H](C)[C@@H](O)[C@]1(C)O	3.1 (≈ 3.44 µM)	> 100	4 (≈ 4.44 µM)	4 (≈ 4.44 µM)	128 (≈ 142 µM)	0.06 (≈ 0.0666 µM)	64 (≈ 71 µM)	0.2 (≈ 0.222 µM)	0.06 (≈ 0.0666 µM)	8 (≈ 8.88 µM)
CC[C@H]1OC(=O)[C@H](C)C(=O)[C@H](C)[C@@H](O[C@@H]2O[C@H](C)C[C@H](N(C)C)[C@H]2O)[C@](C)(OCC2CC2c2cnc3ccccc3c2)C[C@@H](C)C(=O)[C@H](C)[C@H]2NC(=O)O[C@@]21C (some centres undefined)	0.05 (≈ 0.0641 µM)	> 100	0.25 (≈ 0.321 µM)	0.5 (≈ 0.641 µM)	32 (≈ 41 µM)	0.03 (≈ 0.0385 µM)	4 (≈ 5.13 µM)	0.05 (≈ 0.0641 µM)	0.03 (≈ 0.0385 µM)	
C=CCO[C@]1(C)C[C@@H](C)C2=NCCN3C(=O)O[C@](C)([C@@H](CC)OC(=O)[C@H](C)C(=O)[C@H](C)[C@H]1O[C@@H]1O[C@H](C)C[C@H](N(C)C)[C@H]1O)[C@H]3[C@H]2C	1.56 (≈ 2.35 µM)	> 100	4 (≈ 6.03 µM)	0.5 (≈ 0.753 µM)	> 128	0.25 (≈ 0.377 µM)	> 128	1.56 (≈ 2.35 µM)	0.25 (≈ 0.377 µM)	32 (≈ 48.2 µM)
CC[C@H]1OC(=O)[C@H](C)C(=O)[C@H](C)[C@@H](O[C@@H]2O[C@H](C)C[C@H](N(C)C)[C@H]2O)[C@](C)(OC/C=C/c2cnc3ccccc3c2)C[C@@H](C)C(=O)[C@H](C)[C@H]2N(N)C(=O)O[C@]12C	0.1 (≈ 0.128 µM)	> 100	0.5 (≈ 0.64 µM)	0.25 (≈ 0.32 µM)	64 (≈ 82 µM)	0.015 (≈ 0.0192 µM)	64 (≈ 82 µM)	0.1 (≈ 0.128 µM)	0.015 (≈ 0.0192 µM)	2 (≈ 2.56 µM)
CC[C@H]1OC(=O)[C@H](C)C(=O)[C@H](C)[C@@H](O[C@@H]2O[C@H](C)C[C@H](N(C)C)[C@H]2O)[C@](C)(OCCNCCCc2cnc3ccccc3c2)C[C@@H](C)C(=O)[C@H](C)[C@H]2NC(=O)O[C@@]21C	0.39 (≈ 0.481 µM)	> 100	2 (≈ 2.47 µM)	2 (≈ 2.47 µM)	2 (≈ 2.47 µM)	0.03 (≈ 0.037 µM)	> 100	0.2 (≈ 0.247 µM)	0.03 (≈ 0.037 µM)	4 (≈ 4.93 µM)
CC[C@H]1OC(=O)[C@H](C)C(=O)[C@H](C)[C@@H](O[C@@H]2O[C@H](C)C[C@H](N(C)C)[C@H]2O)[C@](C)(OC/C=C/c2cnc3sccc3c2)C[C@@H](C)C(=O)[C@H](C)[C@H]2NC(=O)O[C@@]21C	0.05 (≈ 0.0648 µM)	> 100	0.25 (≈ 0.324 µM)	0.25 (≈ 0.324 µM)	0.5 (≈ 0.648 µM)	0.004 (≈ 0.00518 µM)	4 (≈ 5.18 µM)	0.05 (≈ 0.0648 µM)	0.008 (≈ 0.0104 µM)	2 (≈ 2.59 µM)
CC[C@H]1OC(=O)[C@H](C)C(=O)[C@H](C)[C@@H](O[C@@H]2O[C@H](C)C[C@H](N(C)C)[C@H]2O)[C@](C)(OC/C=C/c2ccc3ncccc3c2)C[C@@H](C)C(=O)[C@H](C)[C@H]2NC(=O)O[C@@]21C	0.05 (≈ 0.0653 µM)	> 100	0.25 (≈ 0.326 µM)	0.25 (≈ 0.326 µM)	1 (≈ 1.31 µM)	0.004 (≈ 0.00522 µM)	1 (≈ 1.31 µM)	0.05 (≈ 0.0653 µM)	0.004 (≈ 0.00522 µM)	1 (≈ 1.31 µM)
